In ChEMBL document CHEMBL3407447, “Probing the molecular and structural elements of ligands binding to the active site versus an allosteric pocket of the human farnesyl pyrophosphate synthase” (Bioorg Med Chem Lett, 2015):
Calls of active or inactive are those of the source. No cut-off for these calls is given here.

Test system: Rattus norvegicus
Assay: Reduction in hypercalcemia in sc dosed rat
Format: functional
Details: read-out: MED

SMILES | minimal effective dose
O.O=P(O)(O)C(O)(Cn1ccnc1)P(=O)(O)O [ZOLEDRONIC ACID] | 0.03 mg/kg
O=P(O)(O)C(O)(Cc1cnc2ccccn12)P(=O)(O)O [MINODRONIC ACID] | 0.03 mg/kg

Target: T1, Farnesyl pyrophosphate synthase (Homo sapiens, UniProt P14324)
T1 sequence (P14324 whole entry): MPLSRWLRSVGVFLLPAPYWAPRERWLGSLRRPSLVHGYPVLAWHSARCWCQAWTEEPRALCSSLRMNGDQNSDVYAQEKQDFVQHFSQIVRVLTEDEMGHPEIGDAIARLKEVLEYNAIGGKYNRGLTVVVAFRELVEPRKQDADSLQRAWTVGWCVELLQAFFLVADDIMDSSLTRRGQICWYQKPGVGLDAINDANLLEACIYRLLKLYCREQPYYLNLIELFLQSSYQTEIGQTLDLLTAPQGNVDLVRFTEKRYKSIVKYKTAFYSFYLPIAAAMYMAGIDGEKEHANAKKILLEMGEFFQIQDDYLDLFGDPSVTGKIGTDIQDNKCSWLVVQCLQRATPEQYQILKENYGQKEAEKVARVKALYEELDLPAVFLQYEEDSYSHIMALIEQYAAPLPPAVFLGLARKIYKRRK
Assay: Inhibition of human FPPS
Details: not given

IC50 | SMILES
1100 nM | CC(C)C(C)c1[nH]c2ccc(-c3ccccc3)cc2c1CC(P(=O)(O)O)P(=O)(O)O (centres undefined)

Target: T2, Farnesyl pyrophosphate synthase (Homo sapiens) (UniProt P14324)
T2 sequence (whole entry): T1 sequence (P14324 whole entry)
Assay: Inhibition of human FPPS at 10 uM
Details: not given
Summary of the method: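 Single fixed-concentration screen in the human FPPS enzyme inhibition assay, run alongside two known bisphosphonate inhibitors as positive controls.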

inhibition | SMILES
Active | Cc1c(CC(P(=O)(O)O)P(=O)(O)O)c2ccccc2n1C
Active | CC(C)n1cc(CC(P(=O)(O)O)P(=O)(O)O)c2ccccc21
Active | CC(C)C(C)c1[nH]c2ccc(-c3ccccc3)cc2c1CC(P(=O)(O)O)P(=O)(O)O (centres undefined)
Active | Cn1cc(CC(P(=O)(O)O)P(=O)(O)O)c2ccccc21
Active | CC(c1[nH]c2ccccc2c1CC(P(=O)(O)O)P(=O)(O)O)C1CCCC1 (centres undefined)
Active | CCn1cc(CC(P(=O)(O)O)P(=O)(O)O)c2ccccc21
inactive | Cn1c(NCC(P(=O)(O)O)P(=O)(O)O)nc2cccnc21
Active | CC(C)(C)c1[nH]c2ccccc2c1CC(P(=O)(O)O)P(=O)(O)O
Active | CC(C)C(C)c1[nH]c2ccccc2c1CC(P(=O)(O)O)P(=O)(O)O (centres undefined)
Active | Cc1[nH]c2ccccc2c1CC(P(=O)(O)O)P(=O)(O)O
Active | Cn1c(NCC(P(=O)(O)O)P(=O)(O)O)nc2ncccc21
